Source: ChEMBL document CHEMBL4382237, “Design, Synthesis, and Biological Evaluation of 2-Nitroimidazopyrazin-one/-es with Antitubercular and Antiparasitic Activity” (J Med Chem, 2018)
≈ marks a conversion by molar mass, not a printed value. Calls of active or inactive are those of the source. The calls are words filed in the database; no cut-off is given here.

Key:
[1] = system: Giardia intestinalis; test: Antiparasitic activity against Giardia lamblia WB trophozoites after 24 to 48 hrs by CellTiter-Glo luminescent cell viability assay; details: Giardia duodenalis
[2] = system: Entamoeba histolytica; test: Antiparasitic activity against Entamoeba histolytica HM-1:IMSS trophozoites after 24 to 48 hrs by CellTiter-Glo luminescent cell viability assay; type: functional, organism-based
Method in brief: (§1)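 Axenic trophozoites were kept in TYI-S-33 with penicillin (100 U/mL) and streptomycin (100 µg/mL) and harvested in log phase. 5000 parasites per well were exposed to a final 8-point two-fold series of 0.39–50 µM, from 10 mM DMSO stocks. Plates were incubated 24–48 h at 37 °C under anaerobic conditions. ATP luminescence viability was read in triplicate. Percent inhibition is given at the highest concentration tested.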

[3] = system: Clostridioides difficile; test: Antibacterial activity against Clostridium difficile 630 ATCC BAA-1382 by broth microdilution assay; type: functional
Method in brief: (§2)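 Broth microdilution run essentially per an earlier report. MIC taken as the lowest concentration with no visible growth. Replicates typically agreed within one 2-fold dilution. The median MIC is reported, with a range where the median fell between two tested concentrations.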

[4] = system: Mycobacterium tuberculosis; test: Antibacterial activity against Mycobacterium tuberculosis H37Rv after 5 days under normoxic condition by resazurin dye-based fluorescence assay; type: functional, organism-based
Method in brief: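 H37Rv grown in 7H9/ADC/glycerol/Tyloxapol to mid-exponential phase, diluted to OD600 0.001 (~2 x 10^4 CFU/mL) in 7H9S with serially diluted compound. Incubated 5 days at 37 °C, then resazurin and Tween-80 added. Fluorescence (ex 530/em 590 nm) read after 24 h, normalised to no-drug and no-bacteria wells.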

[5] = system: Mycobacterium tuberculosis; test: Antibacterial activity against non-replicating Mycobacterium tuberculosis H37Rv after 5 days under hypoxic condition by resazurin dye-based fluorescence assay; type: functional; details: 120 h
Method in brief: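 Same H37Rv inoculum (OD600 0.001, ~2 x 10^4 CFU/mL) in 7H9S with serially diluted compound. Plates held 5 days at 0.1% oxygen, then resazurin plus Tween-80 added.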

[6] = system: Trypanosoma brucei brucei; test: Antiparasitic activity against bloodstream form of Trypanosoma brucei brucei strain 427 after 48 hrs by resazurin dye-based assay; type: functional, organism-based; details: for IC50: strain 427, 48 h
[7] = system: Staphylococcus aureus; test: Antibacterial activity against methicillin-resistant Staphylococcus aureus ATCC […] by broth microdilution assay; type: functional
[8] = system: Escherichia coli; test: Antibacterial activity against Escherichia coli ATCC 25922 by broth microdilution assay; type: functional; method in brief: as §2
[9] = system: Klebsiella pneumoniae; test: Antibacterial activity against Klebsiella pneumoniae 700603 by broth microdilution assay; type: functional; method in brief: as §2
[10] = system: Acinetobacter baumannii; test: Antibacterial activity against Acinetobacter baumannii ATCC 19606 by broth microdilution assay; type: functional; details: ATCC 19606 = CIP 70.34 = JCM 6841; method in brief: as §2
[11] = system: Pseudomonas aeruginosa; test: Antibacterial activity against Pseudomonas aeruginosa ATCC 27853 by broth microdilution assay; type: functional; method in brief: as §2
[12] = system: Candida albicans; test: Antifungal activity against Candida albicans ATCC 90028 by broth microdilution assay; type: functional; method in brief: as §2
[13] = system: Cryptococcus neoformans; test: Antifungal activity against Cryptococcus neoformans H99 ATCC […] broth microdilution assay; type: functional; details: var. grubii H99 ATCC 208821; method in brief: as §2
[14] = system: HEK293; test: Cytotoxicity against HEK293 cells after 24 hrs by resazurin dye-based fluorescence assay; type: cell-based; details: human, hek293, 24 h
Method in brief: (§3)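 HEK293 (3000/well) and HepG2 (5000/well) were grown 24 h in DMEM with 10% FBS at 37 °C, 5% CO2. Cells were then exposed 24 h to a dilution series up to 100 µM (0.5% DMSO). 5 µM resazurin was added for 2 h, read at ex 560/em 590. 1% Triton X-100 served as lysis control. CC50 was derived from the curves.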

[15] = system: HepG2; test: Cytotoxicity against human HepG2 cells after 24 hrs by resazurin dye-based fluorescence assay; type: cell-based; details: hepg2, 24 h; method in brief: as §3
[16] = Metabolic stability in human liver microsomes assessed as parent compound remaining at 3 uM after 2 hrs by LC-MS/MS analysis
[17] = Metabolic stability in CD-1 mouse liver microsomes assessed as parent compound remaining at 3 uM after 2 hrs by LC-MS/MS analysis
[18] = Metabolic stability in human plasma assessed as parent compound remaining at 3 uM after 2 hrs by LC-MS/MS analysis
[19] = Metabolic stability in CD-1 mouse plasma assessed as parent compound remaining at 3 uM after 2 hrs by LC-MS/MS analysis
[20] = Protein binding in human plasma at 5 uM after 30 mins by LC-MS/MS analysis based ultrafiltration method; details: 0.5 h
[21] = system: Entamoeba histolytica; test: Antiparasitic activity against Entamoeba histolytica HM-1:IMSS trophozoites assessed as inhibition of parasitic growth at 50 uM after 24 to 48 hrs by CellTiter-Glo luminescent cell viability assay relative to control; type: functional; details: read-out: GI; method in brief: as §1
[22] = buffer, 24 h, 200 µM
[23] = buffer, pH 7.4, 24 h, 200 µM
[24] = physchem; details: water
[25] = physchem; details: PBS, pH 7.4
[26] = Apparent permeability across apical to basolateral side in human Caco2 cells at 2 uM after 2 hrs by lucifer yellow dye-based LC-MS/MS analysis; details: caco-2, 2 h
[27] = Apparent permeability across basolateral to apical side in human Caco2 cells at 2 uM after 2 hrs by lucifer yellow dye-based LC-MS/MS analysis; details: caco-2, 2 h
[28] = Apparent permeability across apical to basolateral side in human Caco2 cells assessed as mean drug recovery at 2 uM after 2 hrs by lucifer yellow dye-based LC-MS/MS analysis; details: caco-2, 2 h
[29] = Apparent permeability across basolateral to apical side in human Caco2 cells assessed as mean drug recovery at 2 uM after 2 hrs by lucifer yellow dye-based LC-MS/MS analysis; details: Caco-2
[30] = system: Giardia intestinalis; test: Antiparasitic activity against Giardia lamblia WB trophozoites after 24 to 48 hrs by CellTiter-Glo luminescent cell viability assay; details: Giardia duodenalis

Compound	IC50 [1] [µM]	IC50 ([1]; read-out: pIC50 (converted)) [µM]	IC50 ([2]; read-out: IC50) [µM]	MIC [4] [µg/mL]	MIC [5] [µg/mL]	IC50 ([6]; read-out: IC50) [µM]	IC50 ([6]; read-out: pIC50 (converted)) [µM]	Stability [16] [%]	Stability [17] [%]	Stability [18] [%]	Stability [19] [%]	PPB [20] [%]	other results
O=c1c2nc([N+](=O)[O-])cn2ccn1Cc1ccc(F)cc1	6.4	6.31	> 50	1 (≈ 3.47 µM)	2 (≈ 6.94 µM)	2.9	3.16	99	> 99	98	> 99	82	MIC [3]: > 64 µg/mL; MIC [7]: > 32 µg/mL; MIC [8]: > 32 µg/mL; MIC [9]: > 32 µg/mL; MIC [10]: > 32 µg/mL; MIC [11]: > 32 µg/mL; MIC [12]: > 32 µg/mL; MIC [13]: > 32 µg/mL; CC50 [14]: > 100 µM; CC50 [15]: > 100 µM
CC(=O)OCCn1c(C)cn2cc([N+](=O)[O-])nc2c1=O	50	50.1		>32	> 32	0.65	0.631						inhibition of growth at 50 µM [21]: 41%; log(Kinetic_solubility) [22]: > -4; log(Kinetic_solubility) [23]: > -4; solubility kinetic at 24 h, 200 µM [24]: 100 to 200 µM (≈ 28 to 56 µg/mL); solubility kinetic at 24 h, 200 µM [25]: 100 to 200 µM (≈ 28 to 56 µg/mL)
Cc1cn2cc([N+](=O)[O-])nc2c(=O)n1Cc1ccc(OC(F)(F)F)cc1	5.8	6.31	> 50	>32	> 32	0.41	3.98	> 99	> 99	92	99	98	IC50 ([2]; read-out: pIC50 (converted)): > 50.1 µM
CC(=O)OCCOc1nc(C)cn2cc([N+](=O)[O-])nc12	21	20			> 32	> 40	> 39.8						inhibition of growth at 50 µM [21]: 42%
O=[N+]([O-])c1cn2c(n1)OC[C@@H](OCc1ccc(OC(F)(F)F)cc1)C2 [PRETOMANID]													Papp [26]: 29 ×10⁻⁶ cm/s; Papp [27]: 22 ×10⁻⁶ cm/s; Drug recovery [28]: 81%; recovery at 2 h, 2 µM [29]: 101%
O=c1c2nccn2ccn1Cc1ccc(F)cc1													Activity [2]: inactive; Activity [6]: inactive; Activity [30]: inactive
Cc1cn2cc([N+](=O)[O-])nc2c(OCc2ccc(OC(F)(F)F)cc2)n1	7.4	7.94	9.5	>32	> 32	> 40	> 39.8	69	7.9	94	> 99	> 99	IC50 ([2]; read-out: pIC50 (converted)): 10 µM
O=c1c2nc([N+](=O)[O-])cn2ccn1Cc1cccc(OC(F)(F)F)c1								> 99	> 99	> 99	97		MIC [3]: > 64 µg/mL; Papp [26]: 24 ×10⁻⁶ cm/s; Papp [27]: 24 ×10⁻⁶ cm/s; Drug recovery [28]: 88%; recovery at 2 h, 2 µM [29]: 99%
